Test [1] has as its system Human betaherpesvirus 5. The experiment in a line: Antiviral activity against human cytomegalovirus. The format is functional.
Test [2] in a line: Ratio of binding constant K for 3 base pair binding site poly(dA-dT)2 DNA to binding constant K for calf thymus DNA.
Test [3] deals with DNA. The experiment in a line: Binding affinity to calf thymus DNA assessed as drug-DNA intercalation at 5 to 10 uM by absorption spectra analysis. The format is nucleic-acid assay. Particulars: Bos taurus. In short, it runs like this: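 Ligands at 10 µM (monomeric) or 5 µM (dimeric) mixed 1:1 by volume with ct-DNA, 160 µM bases, in 10 mM phosphate pH 7.5, total Na+ 100 mM. Absorption spectra recorded at room temperature, several scans averaged.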

Test [4] relates to Nucleic Acid. Briefly: Binding affinity to poly(dA-dT)2 DNA assessed as drug-DNA intercalation at 5 to 10 uM by emission spectra analysis. The format is nucleic-acid assay. Summed up:
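Emission spectra recorded with and without poly(dA-dT)2 at 100 µM bases. Ligand at 10 µM (monomeric) or 5 µM (dimeric), room temperature, 10 mM phosphate pH 7.5, total Na+ 100 mM.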

Test [5] in a line: Ratio of binding constant K for 4 base pair binding site poly(dA-dT)2 DNA to binding constant K for calf thymus DNA.
Test [6] in a line: Ratio of binding constant K for 2 base pair binding site poly(dA-dT)2 DNA to binding constant K for calf thymus DNA.
Test [7] concerns DNA. The experiment in a line: Binding affinity to calf thymus DNA assessed as drug-DNA intercalation at 5 to 10 uM by linear dichroism analysis. The test is classed as nucleic-acid assay. Particulars: Bos taurus. Summed up: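 Flow linear dichroism with calf thymus DNA at 160 µM bases, ligand 10 µM (monomeric) or 5 µM (dimeric), 10 mM phosphate pH 7.5, Na+ 100 mM, room temperature. Spectra taken over 200–650 nm and baseline-corrected by subtracting the non-oriented sample spectrum.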

A short description of test [8]: Ratio of binding constant K for poly(dA-dT)2 DNA to binding constant K for calf thymus DNA.

Each structure is given as a SMILES string. Where “and” joins values, the source holds several entries; their conditions need not be identical. Equal entries are not always repeated. Calls of active or inactive are those of the source. The rule behind the calls is not given here.

As for `C[N+](C)(CCC[N+](C)(C)CCn1c2ccccc2c2nc3ccccc3nc21)CCn1c2ccccc2c2nc3ccccc3nc21.[Br-].[Br-]`, in test [1], the “inhibition (INH)” value was determined as 100%. Further, in test [2], the Ratio was determined as 1.9. Moreover, the outcome in test [3] and in test [4] was Active.

Take `C[N+](C)(CCCCCC[N+](C)(C)CCn1c2ccccc2c2nc3ccccc3nc21)CCn1c2ccccc2c2nc3ccccc3nc21.[Br-].[Br-]`: the “inhibition (INH)” value in test [1] is listed as 100%. The Ratio in test [5] was 3. In addition, the outcome in test [3] and in test [4] was Active.

`Cc1cc2nc3c4ccccc4n(CCN(C)C)c3nc2cc1C` [listing 1 of 2 here]: in test [6], the Ratio was 1.8 and 2.4. The outcome in test [3] and in test [4] was Active. Further, the outcome in test [7] was inactive.

As for `Nc1nc2c(ncn2COC(CO)CO)c(=O)[nH]1` [GANCICLOVIR], the “inhibition (INH)” value in test [1] worked out at 30%.

`Cc1cc2nc3c4ccccc4n(CCN(C)C)c3nc2cc1C.I`: in test [1], the “inhibition (INH)” value was determined as 100%.

Consider `Cc1cc2nc3c4ccccc4n(CCN(C)C)c3nc2cc1C` [listing 2 of 2 here], for which the “inhibition (INH)” value in test [1] was determined as 20%.

As to `Cc1cc2nc3c4cc(N)ccc4n(CCN(C)C)c3nc2cc1C.Cl`, the “inhibition (INH)” value in test [1] is recorded as 100%. Moreover, in test [8], the Ratio stood at 1.7. Moreover, the result in test [3] and in test [4] was Active.

`Cc1cc2nc3c4ccccc4n(CCN(C)C)c3nc2cc1C.Cl`: in test [1], the “inhibition (INH)” value is 100%.

The record behind these values is ChEMBL document CHEMBL1151726, “Interactions of antiviral indolo[2,3-b]quinoxaline derivatives with DNA” (2008).
